Assay results as given in ChEMBL document CHEMBL4665645, “Role of the NMDA Receptor in the Antitumor Activity of Chiral 1,4-Dioxane Ligands in MCF-7 and SKBR3 Breast Cancer Cells” (ACS Med Chem Lett, 2019).
pKi: −log10 of the molar value. Active and inactive are the calls of the source.

What was measured:
[1] = test system: MCF7; assay: Cytotoxicity against siNMDA receptor transfected human MCF7 cells assessed as reduction in cell viability after 48 hrs by SRB assay; type: functional
Procedure, shortened: (§1)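 GluN1 subunit knocked down by siNMDA R transfection, confirmed by qRT-PCR and Western blot; compared with untransfected cells. SRB viability read after 48 h exposure to a range of concentrations. Mean ± SE of three separate experiments.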

[2] = test system: MCF7; assay: Induction of apoptosis in human MCF7 cells transfected with siNMDA receptor assessed as early apoptotic cells at 100 uM after 72 hrs by Annexin V-FITC/propidium iodide staining-based flow cytometric analysis (reference value: 33 %); type: functional
[3] = test system: SK-BR-3; assay: Induction of apoptosis in human SK-BR-3 cells transfected with siNMDA receptor assessed as active caspase-3 level at 25 uM incubated for 72 hrs by Western blot analysis; type: functional, cell-based
Procedure, shortened: (§2)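 Cells transfected with siNMDA R (GluN1) or left untransfected, then treated 72 h (MCF-7 100 μM, SKBR3 25 μM) or left untreated. Cleaved caspase-3 detected by immunoblot; densitometry normalised to GAPDH; p < 0.01 threshold.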

[4] = test system: MCF7; assay: Induction of apoptosis in human MCF7 cells after 48 to 72 hrs by AnnexinV-FITC/PI staining based flow cytometric analysis; type: functional, cell-based; conditions: time hrs 48-72
[5] = test system: SK-BR-3; assay: Induction of ROS generation in human SK-BR-3 cells at 25 uM pretreated for 1 hr with ROS scavenger, NAC followed by compound addition and measured after 72 hrs by DCFDA staining-based flow cytometric analysis; type: functional, cell-based
Procedure, shortened: (§3)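 MCF-7 treated at 100 μM, SKBR3 at 25 μM, for 24, 48 and 72 h, alone or after NAC (10 mM) pretreatment. ROS measured by DCFDA staining and flow cytometry. Significance set at p < 0.01 vs untreated or vs treated-alone cells.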

[6] = test system: SK-BR-3; assay: Induction of apoptosis in human SK-BR-3 cells transfected with si-NMDA receptor assessed as necrotic cells at 25 uM after 72 hrs by Annexin V-FITC/propidium iodide staining-based flow cytometric analysis (reference value: 4 %); type: functional
[7] = test system: MCF7; assay: Induction of apoptosis in human MCF7 cells assessed as early apoptotic cells at 100 uM after 72 hrs by Annexin V-FITC/propidium iodide staining-based flow cytometric analysis (reference value: 2 to 13 %); type: functional
[8] = Apparent permeability in human Caco2 cells; type: ADME, cell-based; conditions: caco-2
[9] = test system: SK-BR-3; assay: Induction of apoptosis in human SK-BR-3 cells assessed as necrotic cells at 25 uM after 72 hrs by Annexin V-FITC/propidium iodide staining-based flow cytometric analysis (reference value: 1 to 3 %); type: functional
[10] = test system: SK-BR-3; assay: Induction of ROS generation in human SK-BR-3 cells at 25 uM after 72 hrs by DCFDA staining-based flow cytometric analysis; type: functional, cell-based; procedure, shortened: as §3
[11] = test system: MCF7; assay: Induction of apoptosis in human MCF7 cells at 100 uM by AnnexinV-FITC/PI staining based flow cytometric analysis; type: functional, cell-based; conditions: time hrs 48-72, TDE = time-dependent effect
[12] = test system: MCF7; assay: Induction of apoptosis in human MCF7 cells assessed as necrotic cells at 100 uM after 72 hrs by Annexin V-FITC/propidium iodide staining-based flow cytometric analysis (reference value: 1 to 5 %); type: functional
[13] = Metabolic stability in human liver microsomes; type: ADME, Microsome
[14] = test system: SK-BR-3; assay: Cytotoxicity against human SK-BR-3 cells assessed as reduction in cell viability incubated for 48 hrs by SRB assay; type: functional
Procedure, shortened: (§4)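 Followed the NCI SRB protocol: cells exposed 48 h to a range of concentrations. GI50 is the concentration giving 50% net growth inhibition; TGI is 100% growth inhibition; LC50 kills 50% of initial cells. Mean ± SE of three separate experiments.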

[15] = test system: MCF7; assay: Cytotoxicity against human MCF7 cells assessed as reduction in cell viability after 48 hrs by SRB assay; type: functional; procedure, shortened: as §4
[16] = test system: SK-BR-3; assay: Induction of apoptosis in human SK-BR-3 cells assessed as early apoptotic cells at 25 uM after 48 hrs by Annexin V-FITC/propidium iodide staining-based flow cytometric analysis (reference value: 9 %); type: functional
[17] = test system: MCF7; assay: Induction of apoptosis in human MCF7 cells assessed as early apoptotic cells at 100 uM after 48 hrs by Annexin V-FITC/propidium iodide staining-based flow cytometric analysis (reference value: 16 %); type: functional
[18] = test system: MCF7; assay: Induction of apoptosis in human MCF7 cells assessed as necrotic cells at 100 uM after 48 hrs by Annexin V-FITC/propidium iodide staining-based flow cytometric analysis (reference value: 7 %); type: functional
[19] = test system: SK-BR-3; assay: Cytotoxicity against siNMDA receptor transfected human SK-BR-3 cells assessed as reduction in cell viability after 48 hrs by SRB assay; type: functional; procedure, shortened: as §1
[20] = test system: SK-BR-3; assay: Induction of apoptosis in human SK-BR-3 cells assessed as fold increase in cleavage of pro-caspase 3 at 25 uM incubated for 72 hrs by Western blot analysis relative to control; type: functional
Procedure, shortened: (§5)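 Caspase-3 immunoblot after 72 h treatment (MCF-7 100 μM, SKBR3 25 μM), tracking procaspase-3 cleavage to the active form. Densitometry normalised to GAPDH loading control.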

[21] = test system: MCF7; assay: Induction of apoptosis in human MCF7 cells transfected with siNMDA receptor assessed as late apoptotic cells at 100 uM after 72 hrs by Annexin V-FITC/propidium iodide staining-based flow cytometric analysis (reference value: 4 %); type: functional
[22] = test system: MCF7; assay: Induction of apoptosis in human MCF7 cells assessed as late apoptotic cells at 100 uM after 48 hrs by Annexin V-FITC/propidium iodide staining-based flow cytometric analysis (reference value: 2 %); type: functional
[23] = test system: SK-BR-3; assay: Induction of apoptosis in human SK-BR-3 cells transfected with siNMDA receptor assessed as early apoptotic cells at 25 uM after 72 hrs by Annexin V-FITC/propidium iodide staining-based flow cytometric analysis (reference value: 35 %); type: functional
[24] = test system: MCF7; assay: Induction of apoptosis in human MCF7 cells transfected with siNMDA receptor assessed as active caspase-3 level at 100 uM incubated for 72 hrs by Western blot analysis; type: functional, cell-based; procedure, shortened: as §2
[25] = test system: MCF7; assay: Induction of ROS generation in human MCF7 cells at 100 uM pretreated for 1 hr with ROS scavenger, NAC followed by compound addition and measured after 72 hrs by DCFDA staining-based flow cytometric analysis; type: functional, cell-based; procedure, shortened: as §3
[26] = test system: MCF7; assay: Induction of apoptosis in human MCF7 cells assessed as late apoptotic cells at 100 uM after 72 hrs by Annexin V-FITC/propidium iodide staining-based flow cytometric analysis (reference value: 1 to 2 %); type: functional
[27] = test system: SK-BR-3; assay: Induction of apoptosis in human SK-BR-3 cells assessed as early apoptotic cells at 25 uM after 72 hrs by Annexin V-FITC/propidium iodide staining-based flow cytometric analysis (reference value: 1 to 9 %); type: functional
[28] = test system: SK-BR-3; assay: Induction of apoptosis in human SK-BR-3 cells assessed as necrotic cells at 25 uM after 48 hrs by Annexin V-FITC/propidium iodide staining-based flow cytometric analysis (reference value: 2 %); type: functional
[29] = test system: SK-BR-3; assay: Induction of apoptosis in human SK-BR-3 cells after 48 to 72 hrs by AnnexinV-FITC/PI staining based flow cytometric analysis; type: functional, cell-based; conditions: time hrs 48-72
[30] = test system: SK-BR-3; assay: Induction of apoptosis in human SK-BR-3 cells assessed as late apoptotic cells at 25 uM after 72 hrs by Annexin V-FITC/propidium iodide staining-based flow cytometric analysis (reference value: 1 to 3 %); type: functional
[31] = test system: SK-BR-3; assay: Induction of apoptosis in human SK-BR-3 cells at 25 uM by AnnexinV-FITC/PI staining based flow cytometric analysis; type: functional, cell-based; conditions: time hrs 48-72, TDE = time-dependent effect
[32] = test system: SK-BR-3; assay: Induction of apoptosis in human SK-BR-3 cells assessed as late apoptotic cells at 25 uM after 48 hrs by Annexin V-FITC/propidium iodide staining-based flow cytometric analysis (reference value: 2 %); type: functional
[33] = test system: MCF7; assay: Induction of mitochondrial membrane depolarization in human MCF7 cells at 100 uM by JC1 staining based flow cytometric analysis; type: functional, cell-based
Procedure, shortened: (§6)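 Mitochondrial membrane potential (Δψm) in untreated versus treated cells (MCF-7 100 μM, SKBR3 25 μM), assessed by JC-1 staining.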

[34] = Displacement of [3H]-(+)-MK-801 from PCP binding site of NMDA receptor in pig brain cortex membranes after 120 mins by scintillation counting analysis; type: cell membranes, Sus scrofa, Cerebral cortex, Membrane
[35] = test system: SK-BR-3; assay: Induction of apoptosis in human SK-BR-3 cells transfected with siNMDA receptor assessed as late apoptotic cells at 25 uM after 72 hrs by Annexin V-FITC/propidium iodide staining-based flow cytometric analysis (reference value: 2 %); type: functional
[36] = test system: MCF7; assay: Induction of apoptosis in human MCF7 cells transfected with siNMDA receptor assessed as necrotic cells at 100 uM after 72 hrs by Annexin V-FITC/propidium iodide staining-based flow cytometric analysis (reference value: 3 %); type: functional
[37] = test system: SK-BR-3; assay: Induction of mitochondrial membrane depolarization in human SK-BR-3 cells at 25 uM by JC1 staining based flow cytometric analysis; type: functional, cell-based; procedure, shortened: as §6
[38] = test system: MCF7; assay: Induction of apoptosis in human MCF7 cells assessed as fold increase in cleavage of pro-caspase 3 at 100 uM incubated for 72 hrs by Western blot analysis relative to control; type: functional; procedure, shortened: as §5
[39] = test system: MCF7; assay: Induction of ROS generation in human MCF7 cells at 100 uM after 72 hrs by DCFDA staining-based flow cytometric analysis; type: functional, cell-based; procedure, shortened: as §3

NC[C@H]1COCC(c2ccccc2)(c2ccccc2)O1
GI50 [1]: 520 µM
Activity [2]: 26%
Activity [3]: inactive
Activity [4]: Dose-dependent effect
Activity [5]: inactive
Activity [6]: 8%
Activity [7]: 16%
permeability [8]: Permeable
Activity [9]: 17%
Activity [10]: Active
Activity [11]: Tde
Activity [12]: 9%
Stabilty [13]: Stable
Activity [14]: Dose-dependent effect
GI50 [14]: 23 µM
Activity [15]: Dose-dependent effect
GI50 [15]: 99 µM
Activity [16]: 19%
Activity [17]: 26%
Activity [18]: 8%
GI50 [19]: 57 µM
fold change (FC) [20]: 5.1
Activity [21]: 5%
Activity [22]: 8%
Activity [23]: 24%
Activity [24]: inactive
Activity [25]: inactive
Activity [26]: 19%
Activity [27]: 11%
Activity [28]: 4%
Activity [29]: Dose-dependent effect
Activity [30]: 15%
Activity [31]: Tde
Activity [32]: 5%
Activity [33]: inactive
pKi [34]: < 5.00
Activity [35]: 3%
Activity [36]: 7%
Activity [37]: inactive
fold change (FC) [38]: 3.2
Activity [39]: Active

CN[C@]1(c2ccccc2Cl)CCCCC1=O [ESKETAMINE]
GI50 [14]: > 300 µM
TGI [14]: > 300 µM
GI50 [15]: > 300 µM
TGI [15]: > 300 µM

NCC1COCC(c2ccccc2)(c2ccccc2)O1 (racemic)
GI50 [14]: 31.2 µM
LC50 (concentration killing 50% of initial cells) [14]: > 300 µM
TGI [14]: 200 µM
GI50 [15]: 74.4 µM
LC50 (concentration killing 50% of initial cells) [15]: 253 µM
TGI [15]: 137 µM
